Test results: ChEMBL document CHEMBL5705890, “Antitumor activity of an allosteric inhibitor of centromere-associated protein-E” (Proc Natl Acad Sci U S A, 2010)

Assays:
[1] = tested on: AN3-CA; experiment: Anticancer activity against human AN3-CA cells assessed as cell growth inhibition measured after 72 hrs by DAPI staining based analysis; format: functional
Summary of the method: (§1)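 Cells were seeded and, after 24 h, DNA content was read as T0. Cells were then exposed to varying drug concentrations for a further 72 h (T72). Fixed cells were DAPI-stained and DNA content measured by automated imaging. T72 values were normalized to T0. GI50 is the concentration giving 50% growth inhibition between T0 and Ymax, obtained by curve fitting.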

[2] = tested on: 647-V; experiment: Anticancer activity against human 647-V cells assessed as cell growth inhibition measured after 72 hrs by DAPI staining based analysis; format: functional; summary of the method: as §1
[3] = tested on: HCT-15; experiment: Anticancer activity against human HCT-15 cells assessed as cell doubling measured for 72 hrs by DAPI staining based analysis; format: functional
[4] = tested on: SK-N-AS; experiment: Anticancer activity against human SK-N-AS cells assessed as cell growth inhibition measured after 72 hrs by DAPI staining based analysis; format: functional
[5] = tested on: A549; experiment: Antitumor activity against human A549 cells in xenograft model assessed as difference between median time to endpoint time of treated versus control group at 125 mg/kg; format: functional
[6] = tested on: SW1417; experiment: Anticancer activity against human SW1417 cells assessed as cell doubling measured for 72 hrs by DAPI staining based analysis; format: functional
[7] = tested on: ARH-77; experiment: Anticancer activity against human ARH-77 cells assessed as cell growth inhibition measured after 72 hrs by DAPI staining based analysis; format: functional; summary of the method: as §1
[8] = tested on: DoTc2-4510; experiment: Anticancer activity against human DoTc2-4510 cells assessed as cell growth inhibition measured after 72 hrs by DAPI staining based analysis; format: functional
Summary of the method: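 Cells seeded, DAPI-stained DNA content of fixed cells read by imaging 24 h after seeding (T0), and again after a further 72 h exposure to a range of drug concentrations (T72). T72 values were normalized to T0. Curve fits gave the concentration producing 50% growth inhibition relative to T0 and Ymax (GI50).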

[9] = tested on: MC-CAR; experiment: Anticancer activity against human MC-CAR cells assessed as cell doubling measured for 72 hrs by DAPI staining based analysis; format: functional
[10] = tested on: SK-MEL-28; experiment: Anticancer activity against human SK-MEL-28 cells assessed as cell doubling measured for 72 hrs by DAPI staining based analysis; format: functional
[11] = tested on: SNU1; experiment: Anticancer activity against human SNU1 cells assessed as cell growth inhibition measured after 72 hrs by DAPI staining based analysis; format: functional
[12] = tested on: HPAF-II; experiment: Anticancer activity against human HPAF-II cells assessed as cell growth inhibition measured after 72 hrs by DAPI staining based analysis; format: functional
[13] = tested on: KM12; experiment: Anticancer activity against human KM12 cells assessed as cell growth inhibition measured after 72 hrs by DAPI staining based analysis; format: functional
[14] = tested on: SAOS-2; experiment: Anticancer activity against human SAOS-2 cells assessed as cell doubling measured for 72 hrs by DAPI staining based analysis; format: functional
[15] = tested on: CHP-212; experiment: Anticancer activity against human CHP-212 cells assessed as cell growth inhibition measured after 72 hrs by DAPI staining based analysis; format: functional
Summary of the method: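 Cells were seeded, and DNA content at 24 h after seeding (T0) was read by imaging of fixed, DAPI-stained cells. Cells were then exposed to a range of drug concentrations for a further 72 h (T72) and DNA content was read again. T72 values were normalized to T0, and GI50 was taken from curve fits as the concentration giving 50% growth inhibition relative to T0 and Ymax.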

[16] = tested on: A101D; experiment: Anticancer activity against human A101D cells assessed as cell growth inhibition measured after 72 hrs by DAPI staining based analysis; format: functional; summary of the method: as §1
[17] = tested on: NCI-H526; experiment: Anticancer activity against human NCI-H526 cells assessed as cell growth inhibition measured after 72 hrs by DAPI staining based analysis; format: functional
[18] = Anticancer activity against human SCC-13 cells assessed as cell growth inhibition measured after 72 hrs by DAPI staining based analysis; format: functional
[19] = tested on: SCC-25; experiment: Anticancer activity against human SCC-25 cells assessed as cell doubling measured for 72 hrs by DAPI staining based analysis; format: functional
[20] = tested on: SW872; experiment: Anticancer activity against human SW872 cells assessed as cell doubling measured for 72 hrs by DAPI staining based analysis; format: functional
[21] = tested on: NCI-H187; experiment: Anticancer activity against human NCI-H187 cells assessed as cell doubling measured for 72 hrs by DAPI staining based analysis; format: functional
[22] = tested on: HCT-8; experiment: Anticancer activity against human HCT-8 cells assessed as cell doubling measured for 72 hrs by DAPI staining based analysis; format: functional
[23] = tested on: A101D; experiment: Anticancer activity against human A101D cells assessed as cell doubling measured for 72 hrs by DAPI staining based analysis; format: functional
[24] = target: Centromere-associated protein E (Homo sapiens, UniProt Q02224, I182L/K184T); experiment: Binding affinity to human CENP-E I182L/K184T mutant assessed as inhibition constant
Sequence of Centromere-associated protein E (Homo sapiens, UniProt Q02224, I182L/K184T) (Q02224 whole entry I182L/K184T): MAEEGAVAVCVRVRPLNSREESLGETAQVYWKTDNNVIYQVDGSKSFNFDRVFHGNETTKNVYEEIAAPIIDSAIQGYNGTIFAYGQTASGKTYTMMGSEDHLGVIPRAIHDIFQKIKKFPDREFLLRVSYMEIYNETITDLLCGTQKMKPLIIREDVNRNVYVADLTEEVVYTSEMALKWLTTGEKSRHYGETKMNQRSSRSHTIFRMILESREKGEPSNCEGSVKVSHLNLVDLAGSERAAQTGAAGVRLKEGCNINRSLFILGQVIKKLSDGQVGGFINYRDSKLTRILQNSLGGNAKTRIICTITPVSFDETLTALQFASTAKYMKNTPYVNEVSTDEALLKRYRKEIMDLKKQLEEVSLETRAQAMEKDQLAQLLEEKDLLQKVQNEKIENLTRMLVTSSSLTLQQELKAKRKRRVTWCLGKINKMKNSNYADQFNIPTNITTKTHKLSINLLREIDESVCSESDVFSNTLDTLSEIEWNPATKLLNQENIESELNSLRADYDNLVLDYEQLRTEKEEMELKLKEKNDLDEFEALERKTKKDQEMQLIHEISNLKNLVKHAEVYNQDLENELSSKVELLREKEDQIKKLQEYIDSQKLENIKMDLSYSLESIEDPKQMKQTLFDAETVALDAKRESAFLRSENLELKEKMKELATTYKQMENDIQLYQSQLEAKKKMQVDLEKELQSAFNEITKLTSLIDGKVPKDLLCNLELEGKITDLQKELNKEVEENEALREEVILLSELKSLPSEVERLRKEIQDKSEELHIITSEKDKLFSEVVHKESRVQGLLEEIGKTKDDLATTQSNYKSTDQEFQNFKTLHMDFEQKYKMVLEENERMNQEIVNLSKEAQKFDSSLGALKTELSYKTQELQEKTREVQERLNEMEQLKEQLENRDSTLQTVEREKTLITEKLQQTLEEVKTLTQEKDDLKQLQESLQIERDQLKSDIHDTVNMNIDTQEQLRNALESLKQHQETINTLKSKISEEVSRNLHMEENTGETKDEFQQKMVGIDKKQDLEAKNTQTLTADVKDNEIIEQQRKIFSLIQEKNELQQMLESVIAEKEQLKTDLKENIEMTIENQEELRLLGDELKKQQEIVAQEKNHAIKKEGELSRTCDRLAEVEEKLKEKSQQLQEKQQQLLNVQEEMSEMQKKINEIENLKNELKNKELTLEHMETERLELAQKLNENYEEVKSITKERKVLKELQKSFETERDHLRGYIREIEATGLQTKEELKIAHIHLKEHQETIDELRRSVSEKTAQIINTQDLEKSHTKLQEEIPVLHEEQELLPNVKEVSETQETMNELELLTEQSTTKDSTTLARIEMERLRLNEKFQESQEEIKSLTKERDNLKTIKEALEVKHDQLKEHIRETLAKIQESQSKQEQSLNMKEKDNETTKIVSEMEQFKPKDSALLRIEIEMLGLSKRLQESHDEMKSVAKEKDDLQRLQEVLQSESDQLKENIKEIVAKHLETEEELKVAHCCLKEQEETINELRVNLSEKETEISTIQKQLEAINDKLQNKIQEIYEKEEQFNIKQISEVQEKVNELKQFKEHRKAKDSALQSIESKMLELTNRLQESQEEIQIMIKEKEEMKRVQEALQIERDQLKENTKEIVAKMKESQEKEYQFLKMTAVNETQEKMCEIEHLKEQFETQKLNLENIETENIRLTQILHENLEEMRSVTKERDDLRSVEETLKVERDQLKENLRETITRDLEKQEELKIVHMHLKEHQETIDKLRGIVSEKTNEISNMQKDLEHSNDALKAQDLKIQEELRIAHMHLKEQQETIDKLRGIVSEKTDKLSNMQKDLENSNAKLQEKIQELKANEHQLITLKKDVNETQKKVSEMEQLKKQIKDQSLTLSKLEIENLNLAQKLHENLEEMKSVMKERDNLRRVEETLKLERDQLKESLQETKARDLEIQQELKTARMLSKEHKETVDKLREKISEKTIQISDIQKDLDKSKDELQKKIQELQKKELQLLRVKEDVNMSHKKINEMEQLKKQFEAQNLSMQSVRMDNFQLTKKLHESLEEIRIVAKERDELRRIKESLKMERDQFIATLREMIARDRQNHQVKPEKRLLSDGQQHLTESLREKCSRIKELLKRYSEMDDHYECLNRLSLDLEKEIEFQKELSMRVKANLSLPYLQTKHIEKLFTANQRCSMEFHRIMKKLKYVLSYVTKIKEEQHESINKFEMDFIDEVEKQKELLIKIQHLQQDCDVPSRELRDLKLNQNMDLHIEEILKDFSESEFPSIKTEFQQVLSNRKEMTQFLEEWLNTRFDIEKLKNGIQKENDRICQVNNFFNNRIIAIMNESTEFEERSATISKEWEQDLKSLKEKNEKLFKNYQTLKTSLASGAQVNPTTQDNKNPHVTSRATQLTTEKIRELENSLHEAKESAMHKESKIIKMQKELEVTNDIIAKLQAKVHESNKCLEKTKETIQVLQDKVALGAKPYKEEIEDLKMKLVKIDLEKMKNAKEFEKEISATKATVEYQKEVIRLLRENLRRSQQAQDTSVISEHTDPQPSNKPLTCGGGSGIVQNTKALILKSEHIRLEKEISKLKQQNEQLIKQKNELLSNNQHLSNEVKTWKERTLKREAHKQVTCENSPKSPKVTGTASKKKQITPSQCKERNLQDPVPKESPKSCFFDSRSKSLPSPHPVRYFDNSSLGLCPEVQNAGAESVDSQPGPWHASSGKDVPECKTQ

[25] = tested on: SK-N-FI; experiment: Anticancer activity against human SK-N-FI cells assessed as cell growth inhibition measured after 72 hrs by DAPI staining based analysis; format: functional
[26] = tested on: NCI-H146; experiment: Anticancer activity against human NCI-H146 cells assessed as cell growth inhibition measured after 72 hrs by DAPI staining based analysis; format: functional
[27] = tested on: U2OS; experiment: Anticancer activity against human U2OS cells assessed as cell growth inhibition measured after 72 hrs by DAPI staining based analysis; format: functional
[28] = tested on: SCC-15; experiment: Anticancer activity against human SCC-15 cells assessed as cell growth inhibition measured after 72 hrs by DAPI staining based analysis; format: functional
[29] = tested on: SCC-4; experiment: Anticancer activity against human SCC-4 cells assessed as cell growth inhibition measured after 72 hrs by DAPI staining based analysis; format: functional
[30] = tested on: Malme-3M; experiment: Anticancer activity against human Malme-3M cells assessed as cell doubling measured for 72 hrs by DAPI staining based analysis; format: functional
[31] = tested on: NCI-H1299; experiment: Antitumor activity against human NCI-H1299 cells in xenograft model assessed as tumor growth delay at 125 mg/kg relative to control; format: functional
[32] = tested on: BE(2)-C; experiment: Anticancer activity against human BE2C cells assessed as cell growth inhibition measured after 72 hrs by DAPI staining based analysis; format: functional; summary of the method: as §1
[33] = tested on: Detroit 562; experiment: Anticancer activity against human Detroit 562 cells assessed as cell doubling measured for 72 hrs by DAPI staining based analysis; format: functional
[34] = target: Centromere-associated protein E (Homo sapiens, UniProt Q02224, T183A); experiment: Binding affinity to human CENP-E T183A mutant assessed as inhibition constant
Sequence of Centromere-associated protein E (Homo sapiens, UniProt Q02224, T183A) (Q02224 whole entry T183A): as the sequence (Q02224 whole entry I182L/K184T) above, with L182I, T183A, T184K counted along it

[35] = tested on: HT-29; experiment: Anticancer activity against human HT-29 cells assessed as cell growth inhibition measured after 72 hrs by DAPI staining based analysis; format: functional
[36] = tested on: SNB-19; experiment: Anticancer activity against human SNB-19 cells assessed as cell doubling measured for 72 hrs by DAPI staining based analysis; format: functional
[37] = tested on: SW1088; experiment: Anticancer activity against human SW1088 cells assessed as cell growth inhibition measured after 72 hrs by DAPI staining based analysis; format: functional
[38] = tested on: NCI-H2122; experiment: Anticancer activity against human NCI-H2122 cells assessed as cell doubling measured for 72 hrs by DAPI staining based analysis; format: functional
[39] = tested on: NCI-H157; experiment: Anticancer activity against human NCI-H157 cells assessed as cell growth inhibition measured after 72 hrs by DAPI staining based analysis; format: functional
[40] = Anticancer activity against human CML-T1 cells assessed as cell doubling measured for 72 hrs by DAPI staining based analysis; format: functional

Structure (SMILES): CC(C)Oc1ccc(C(=O)N[C@H](CNC(=O)CN(C)C)Cc2ccc(-c3cn4cccc([C@H](C)O)c4n3)cc2)cc1Cl [GSK-923295A]
- GI50 [1]: 23 nM
- GI50 [2]: 72 nM
- Activity [3]: 4.01
- GI50 [4]: 38 nM
- Time [5]: 25.3 days
- Activity [6]: 1.94
- GI50 [7]: 34 nM
- GI50 [8]: 33 nM
- Activity [9]: 2.03
- Activity [10]: 2.43
- GI50 [11]: > 10000 nM
- GI50 [12]: 5030 nM
- GI50 [13]: 56 nM
- Activity [14]: 1.5
- GI50 [15]: 34 nM
- GI50 [16]: 17 nM
- GI50 [17]: 88 nM
- GI50 [18]: 58 nM
- Activity [19]: 2.99
- Activity [20]: 2.43
- Activity [21]: 2.08
- Activity [22]: 4.26
- Activity [23]: 1.36
- Ki [24]: 18 nM
- GI50 [25]: 120 nM
- GI50 [26]: 5230 nM
- GI50 [27]: 45 nM
- GI50 [28]: 63 nM
- GI50 [29]: 28 nM
- Activity [30]: 1.18
- Activity [31]: 76%
- GI50 [32]: 93 nM
- Activity [33]: 2.52
- Ki [34]: 13 nM
- GI50 [35]: 14 nM
- Activity [36]: 2.56
- GI50 [37]: 32 nM
- Activity [38]: 2.82
- GI50 [39]: 37 nM
- Activity [40]: 2.88
